Holding throughout (assay type): functional
What all share (conditions): read-out: -Log MIC (converted)

Assay [1] relates to Micrococcus luteus. The assay is described as follows: Antibacterial activity against Micrococcus luteus. The procedure, abridged:
(§1)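 Serial dilution MIC in double strength nutrient broth-IP against S. aureus, M. luteus and E. coli. Derivatives dissolved in DMSO as […] stock. Activity reported as −log MIC.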

Assay [2] deals with Escherichia coli. As to the kind of experiment: Antibacterial activity against Escherichia coli. The procedure, abridged: as §1
Assay [3] relates to Staphylococcus aureus. As to the kind of experiment: Antibacterial activity against Staphylococcus aureus. The procedure, abridged: as §1

In brackets after ≈: the same amount, converted by molar mass.

This is an account of results in ChEMBL document CHEMBL1147718, “Design, synthesis, antibacterial, and QSAR studies of myristic acid derivatives” (2006).

The term MIC denotes the lowest concentration that inhibits growth of the organism. With `CCCCCCCCCCCCCC(=O)N(CC)CC`, the MIC in assay [1] is 2140 µM (≈ 606 µg/mL); in assay [2] it was 2240 µM (≈ 635 µg/mL); in assay [3], 2630 µM (≈ 746 µg/mL).

With `CCCCCCCCCCCCCC(=O)Nc1ccc([N+](=O)[O-])cc1`, the MIC in assay [1] is 1740 µM (≈ 606 µg/mL); in assay [2] it was 2750 µM (≈ 960 µg/mL); in assay [3], 1380 µM (≈ 481 µg/mL).

Consider `CCCCCCCCCCCCCC(=O)Nc1cccc([N+](=O)[O-])c1`, for which the minimal inhibitory concentration (MIC) in assay [1] was 3470 µM (≈ 1210 µg/mL); in assay [2], 2750 µM (≈ 960 µg/mL); in assay [3] it was 2750 µM (≈ 960 µg/mL).

For `CCCCCCCCCCCCCC(=O)Nc1ccccc1`, the MIC was 1950 µM (≈ 592 µg/mL) in assay [1], 3160 µM (≈ 960 µg/mL) in assay [2] and 1950 µM (≈ 592 µg/mL) in assay [3].

`CCCCCCCCCCCCCC(=O)Nc1cccc(Cl)c1`: the MIC was 1170 µM (≈ 397 µg/mL) in assay [1], 2690 µM (≈ 910 µg/mL) in assay [2] and 1480 µM (≈ 500 µg/mL) in assay [3].

Turning to `CCCCCCCCCCCCCC(=O)Nc1ccc(Cl)cc1`, the MIC in assay [1] was 1480 µM (≈ 500 µg/mL); in assay [2], 2690 µM (≈ 910 µg/mL); in assay [3], 1480 µM (≈ 500 µg/mL).

In the case of `CCCCCCCCCCCCCC(=O)Nc1ccc(OC)cc1`, the MIC in assay [1] is 1780 µM (≈ 593 µg/mL); in assay [2], 2400 µM (≈ 800 µg/mL); in assay [3], 1510 µM (≈ 505 µg/mL).

Regarding `CCCCCCCCCCCCCC(=O)Nc1ccccc1OC`, the minimal inhibitory concentration (MIC) was 1780 µM (≈ 593 µg/mL) in assay [1], 2400 µM (≈ 800 µg/mL) in assay [2] and 1510 µM (≈ 505 µg/mL) in assay [3].

`CCCCCCCCCCCCCC(=O)NCCCC`: the minimal inhibitory concentration (MIC) was 2450 µM (≈ 696 µg/mL) in assay [1], 3550 µM (≈ 1010 µg/mL) in assay [2] and 2140 µM (≈ 606 µg/mL) in assay [3].

Regarding `CCCCCCCCCCCCCC(=O)NCCC`, the MIC was 2570 µM (≈ 693 µg/mL) in assay [1], 3720 µM (≈ 1000 µg/mL) in assay [2] and 2570 µM (≈ 693 µg/mL) in assay [3].

For the compound `CCCCCCCCCCCCCC(=O)Nc1ccccc1[N+](=O)[O-]`, the MIC was 1740 µM (≈ 606 µg/mL) in assay [1], 3470 µM (≈ 1210 µg/mL) in assay [2] and 1380 µM (≈ 481 µg/mL) in assay [3].

`CCCCCCCCCCCCCC(=O)Nc1ccccc1Cl`: the MIC is 1780 µM (≈ 601 µg/mL) in assay [1], 2690 µM (≈ 910 µg/mL) in assay [2] and 1480 µM (≈ 500 µg/mL) in assay [3].

On to `CCCCCCCCCCCCCC(=O)OCc1ccccc1` [BENZYL TETRADECANOATE], for which the MIC in assay [1] is 1860 µM (≈ 593 µg/mL); in assay [2] it was 2510 µM (≈ 800 µg/mL); in assay [3], 1580 µM (≈ 505 µg/mL).

Take `CCCCCCCCCCCCCC(=O)OCCCC` [BUTYL TETRADECANOATE]: the MIC in assay [1] is 4370 µM (≈ 1240 µg/mL); in assay [2] it was 3550 µM (≈ 1010 µg/mL); in assay [3] it was 2630 µM (≈ 748 µg/mL).

With `O=C(O)c1cn(C2CC2)c2cc(N3CCNCC3)c(F)cc2c1=O` [CIPROFLOXACIN], the MIC in assay [1], in assay [2] and in assay [3] was 468 µM (≈ 155 µg/mL) in each case.

As for `CCCCCCCCCCCCCC(=O)OCC` [ETHYL TETRADECANOATE], the MIC is 2450 µM (≈ 629 µg/mL) in assay [1], 2450 µM (≈ 629 µg/mL) in assay [2] and 3890 µM (≈ 998 µg/mL) in assay [3].

For the compound `CCCCCCCCCCCCCC(=O)OCCCCCCC` [HEPTYL TETRADECANOATE], the MIC in assay [1] was 1510 µM (≈ 494 µg/mL); in assay [2], 2450 µM (≈ 802 µg/mL); in assay [3], 1230 µM (≈ 402 µg/mL).

On to `CCCCCCCCCCCCCC(=O)OCCCCCC` [HEXYL TETRADECANOATE], for which the MIC in assay [1] was 1290 µM (≈ 403 µg/mL); in assay [2], 2570 µM (≈ 803 µg/mL); in assay [3], 1580 µM (≈ 495 µg/mL).

As to `CCCCCCCCCCCCCC(=O)OCC(C)C` [ISOBUTYL TETRADECANOATE], the MIC in assay [1] is 1740 µM (≈ 494 µg/mL); in assay [2] it was 3160 µM (≈ 900 µg/mL); in assay [3], 1740 µM (≈ 494 µg/mL).

`CCCCCCCCCCCCCC(=O)OCCC(C)C` [ISOPENTYL TETRADECANOATE]: the values for the MIC in assay [1], in assay [2] and in assay [3] were 2000 µM (≈ 596 µg/mL), 3020 µM (≈ 901 µg/mL) and 1660 µM (≈ 495 µg/mL), respectively.

For the compound `CCCCCCCCCCCCCC(=O)OC(C)C` [ISOPROPYL MYRISTATE], the figures for the MIC in assay [1], in assay [2] and in assay [3] were 2240 µM (≈ 605 µg/mL), 3720 µM (≈ 1000 µg/mL) and 2240 µM (≈ 605 µg/mL), respectively.

Take `CCCCCCCCCCCCCC(=O)OC` [METHYL TETRADECANOATE]: the values for the MIC in assay [1], in assay [2] and in assay [3] were 5130 µM (≈ 1240 µg/mL), 4170 µM (≈ 1010 µg/mL) and 4170 µM (≈ 1010 µg/mL), respectively.

As to `CCCCCCCCCCCCCC(=O)O` [MYRISTIC ACID], the values for the MIC in assay [1], in assay [2] and in assay [3] were 3310 µM (≈ 756 µg/mL), 5500 µM (≈ 1260 µg/mL) and 3310 µM (≈ 756 µg/mL), respectively.

As to `CCCCCCCCCCCCCC(=O)OCCCCCCCC` [OCTYL TETRADECANOATE], the MIC in assay [1] was 1170 µM (≈ 400 µg/mL); in assay [2], 2340 µM (≈ 798 µg/mL); in assay [3], 1170 µM (≈ 400 µg/mL).

In the case of `CCCCCCCCCCCCCC(=O)OCCCCC` [PENTYL TETRADECANOATE], the MIC in assay [1] is 2000 µM (≈ 596 µg/mL); in assay [2] it was 3020 µM (≈ 901 µg/mL); in assay [3], 2000 µM (≈ 596 µg/mL).

For the compound `CCCCCCCCCCCCCC(=O)OCCC` [PROPYL TETRADECANOATE], the minimum inhibitory concentration (MIC) in assay [1] is 2340 µM (≈ 634 µg/mL); in assay [2], 4570 µM (≈ 1240 µg/mL); in assay [3] it was 2340 µM (≈ 634 µg/mL).

On to `CCCCCCCCCCCCCC(N)=O` [TETRADECANAMIDE], for which the values for the MIC in assay [1], in assay [2] and in assay [3] were 5130 µM (≈ 1170 µg/mL), 3090 µM (≈ 703 µg/mL) and 2570 µM (≈ 584 µg/mL), respectively.

As for `CCCCCCCCCCCCCC(=O)NN` [TETRADECANEHYDRAZIDE], the MIC in assay [1] is 5130 µM (≈ 1240 µg/mL); in assay [2] it was 4170 µM (≈ 1010 µg/mL); in assay [3] it was 4170 µM (≈ 1010 µg/mL).
